In ChEMBL document CHEMBL1135044, “Studies on the side-chain hydroxylation of ifosfamide and its bromo analogue” (Bioorg Med Chem Lett, 2002):

Legend:
[1] = Dose required to kill 50% of healthy, non-tumour-bearing mice (LD50); conditions: mouse, in vivo
Method in brief: (§1)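 Sub-acute toxicity was tested in healthy, non-tumour-bearing CD2F1 females (12–16 weeks, 25–27 g), given a single ip injection or oral gavage and observed for 45 days. Mortality was pooled from 3–6 experiments, usually 4–7 dose levels, with ≥5 mice per group. Litchfield–Wilcoxon log-dose curves were fitted. LD50 (with 95% confidence limits) and LD5 (taken as MTD) were estimated graphically.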

[2] = organism: Mus musculus; assay: Maximum tolerated dose against L1210 leukemia in mice; assay type: functional; method in brief: as §1
[3] = organism: Mus musculus; assay: Effective dose that produce antitumor activity against L1210 leukemia in mice; assay type: functional
Method in brief: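 CD2F1 mice were inoculated ip with 10^5 ascitic L1210 cells in PBS and given a single ip dose on day 3 (advanced disease), following NIH/NCI in vivo screening protocols. ILS was calculated as T/C × 100 − 100 from average survival times. ED50, the dose giving 50% ILS, was read graphically from least-squares dose–effect curves.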

[4] = Therapeutic index represented as LD50/ED50 was determined

SMILES | LD50 [1] [mg/kg] | MTD [2] [mg/kg] | ED50 [3] [mg/kg] | TI [4] [Ratio]
O=[P@]1(NCCCl)OCCCN1CCBr | 289 | 230 | 21.3 | 13.6
[2H]C([2H])(CCl)N[P@]1(=O)OCCCN1C([2H])([2H])CBr | 265 | 196 | 15 | 17.7
O=P1(NCCCl)OCCCN1CCBr (stereo not drawn) | 320 | 236 | 34.3 | 9.3
[2H]C([2H])(CCl)NP1(=O)OCCCN1C([2H])([2H])CCl (stereo not drawn) |  |  | 67.8 | 
[2H]C([2H])(CCl)NP1(=O)OCCCN1C([2H])([2H])CBr (stereo not drawn) |  |  | 23.6 | 
O=P1(NCCCl)OCCCN1CCCl (stereo not drawn) [IFOSFAMIDE] | 687 | 518 | 96.4 | 7.1
